Assay results taken from ChEMBL document CHEMBL3596093, “Synthesis and antimicrobial evaluation of 5-aryl-1,2,4-triazole-3-thione derivatives containing a rhodanine moiety” (2015).
Values after ≈ are worked out from the molar mass of the structure shown.

Key:
Staphylococcus aureus [1] = assay: Bactericidal activity against methicillin-resistant Staphylococcus aureus CCARM 3506 after 24 hrs by agar plate method; assay type: functional; conditions: CCARM 3506, 24 h
Outline: (§1)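 5 µL from each well without visible growth plated on fresh Mueller-Hinton agar, then 37 °C for a further 24 h. MBC is the lowest concentration giving no visible colonies. Run in triplicate.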

Staphylococcus aureus [2] = assay: Bactericidal activity against methicillin-resistant Staphylococcus aureus CCARM 3167 after 24 hrs by agar plate method; assay type: functional; conditions: CCARM 3167, 24 h; outline: as §1
Escherichia coli [3] = assay: Antibacterial activity against Escherichia coli KCTC 1924 after 24 hrs by two-fold serial dilution method; assay type: functional; conditions: KCTC 1924, 24 h
Outline: (§2)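 Strains grown to mid-log phase in Mueller-Hinton broth, then diluted 1000-fold in the same broth to about 10^5 CFU/mL. Compounds were made up as DMSO stocks and two-fold serially diluted from a final top concentration of 64 µg/mL. Incubation was 37 °C for 24 h. Growth was read as absorbance at 630 nm on a microplate reader. MIC assays were run in triplicate.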

Staphylococcus aureus [4] = assay: Antibacterial activity against quinolone-resistant Staphylococcus aureus CCARM 3505 after 24 hrs by two-fold serial dilution method; assay type: functional; conditions: CCARM 3505, 24 h
Outline: (§3)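 Broth microdilution MIC. Bacteria grown to mid-log phase in Mueller-Hinton broth, diluted 1000-fold, about 10^5 CFU/mL. Compounds from DMSO stocks, two-fold serial dilution from a final 64 µg/mL. Incubation at 37 °C for 24 h. Growth read as absorbance at 630 nm on a microplate reader. Run in triplicate.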

Staphylococcus aureus [5] = assay: Bactericidal activity against Staphylococcus aureus RN4220 after 24 hrs by agar plate method; assay type: functional; conditions: RN4220, 24 h
Outline: (§4)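 Samples of 5 µL from MIC wells with no visible growth were plated onto fresh Mueller-Hinton agar and incubated a further 24 h at 37 °C. MBC is the lowest concentration giving no visible colony growth on the agar. Assays were run in triplicate.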

Salmonella typhimurium = assay: Antibacterial activity against Salmonella typhimurium 2421 after 24 hrs by two-fold serial dilution method; assay type: functional, Salmonella enterica subsp. enterica serovar Typhimurium; conditions: Salmonella enterica, 2421, 24 h; outline: as §2
Staphylococcus aureus [6] = assay: Bactericidal activity against quinolone-resistant Staphylococcus aureus CCARM 3505 after 24 hrs by agar plate method; assay type: functional; conditions: CCARM 3505, 24 h; outline: as §1
Staphylococcus aureus [7] = assay: Ratio of MBC to MIC for Staphylococcus aureus KCTC 503; assay type: functional
Outline: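 The ratio divides MBC by MIC for the same strain. MIC comes from two-fold broth microdilution in Mueller-Hinton broth (about 10^5 CFU/mL, 37 °C, 24 h, absorbance at 630 nm). MBC comes from subculturing 5 µL from clear wells onto Mueller-Hinton agar for another 24 h at 37 °C, taken as the lowest concentration with no colonies.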

Pseudomonas aeruginosa [8] = assay: Antibacterial activity against Pseudomonas aeruginosa 2004 after 24 hrs by two-fold serial dilution method; assay type: functional; conditions: Pseudomonas aeruginosa, 2004, 24 h; outline: as §2
Staphylococcus aureus [9] = assay: Bactericidal activity against Staphylococcus aureus KCTC 503 after 24 hrs by agar plate method; assay type: functional; conditions: KCTC 503, 24 h; outline: as §1
Staphylococcus aureus [10] = assay: Antibacterial activity against Staphylococcus aureus KCTC 503 after 24 hrs by two-fold serial dilution method; assay type: functional; conditions: KCTC 503, 24 h; outline: as §2
Staphylococcus aureus [11] = assay: Antibacterial activity against methicillin-resistant Staphylococcus aureus CCARM 3506 after 24 hrs by two-fold serial dilution method; assay type: functional; conditions: CCARM 3506, 24 h; outline: as §3
Pseudomonas aeruginosa [12] = assay: Antibacterial activity against Pseudomonas aeruginosa 2742 after 24 hrs by two-fold serial dilution method; assay type: functional; conditions: Pseudomonas aeruginosa, 2742, 24 h; outline: as §2
Streptococcus mutans [13] = assay: Antibacterial activity against Streptococcus mutans 3065 after 24 hrs by two-fold serial dilution method; assay type: functional; conditions: Streptococcus mutans, 3065, 24 h; outline: as §2
Streptococcus mutans [14] = assay: Bactericidal activity against Streptococcus mutans 3065 after 24 hrs by agar plate method; assay type: functional; conditions: Streptococcus mutans, 3065, 24 h; outline: as §4
Staphylococcus aureus [15] = assay: Antibacterial activity against Staphylococcus aureus RN4220 after 24 hrs by two-fold serial dilution method; assay type: functional; conditions: RN4220, 24 h; outline: as §3
Candida albicans = assay: Antifungal activity against Candida albicans 7535 after 24 hrs by two-fold serial dilution method; assay type: functional; conditions: Candida albicans, 7535, 24 h
Staphylococcus aureus [16] = assay: Antibacterial activity against methicillin-resistant Staphylococcus aureus CCARM 3167 after 24 hrs by two-fold serial dilution method; assay type: functional; conditions: CCARM 3167, 24 h; outline: as §3
Staphylococcus aureus [17] = assay: Antibacterial activity against quinolone-resistant Staphylococcus aureus CCARM 3519 after 24 hrs by two-fold serial dilution method; assay type: functional; conditions: CCARM 3519, 24 h; outline: as §3
Escherichia coli [18] = assay: Antibacterial activity against Escherichia coli CCARM 1356 after 24 hrs by two-fold serial dilution method; assay type: functional; conditions: CCARM 1356, 24 h; outline: as §2
Staphylococcus aureus [19] = assay: Bactericidal activity against quinolone-resistant Staphylococcus aureus CCARM 3519 after 24 hrs by agar plate method; assay type: functional; conditions: CCARM 3519, 24 h; outline: as §1
Staphylococcus aureus [20] = assay: Antibacterial activity against Staphylococcus aureus KCTC 209 after 24 hrs by two-fold serial dilution method; assay type: functional; conditions: KCTC 209, 24 h; outline: as §2
Escherichia coli [21] = assay: Bactericidal activity against Escherichia coli KCTC 1924 after 24 hrs by agar plate method; assay type: functional; conditions: KCTC 1924, 24 h; outline: as §4

| Structure (SMILES) | MBC (Staphylococcus aureus [1]) | MBC (Staphylococcus aureus [2]) | MIC (Escherichia coli [3]) | MIC (Staphylococcus aureus [4]) | MBC (Staphylococcus aureus [5]) | MIC (Salmonella typhimurium) | MBC (Staphylococcus aureus [6]) | MIC (Pseudomonas aeruginosa [8]) | MBC (Staphylococcus aureus [9]) | MIC (Staphylococcus aureus [10]) | MIC (Staphylococcus aureus [11]) | MIC (Pseudomonas aeruginosa [12]) | MIC (Streptococcus mutans [13]) | MIC (Staphylococcus aureus [15]) | MIC (Candida albicans) | MIC (Staphylococcus aureus [16]) | MIC (Staphylococcus aureus [17]) | MIC (Escherichia coli [18]) | MBC (Staphylococcus aureus [19]) | MIC (Staphylococcus aureus [20]) | other results |
| --- | --- | --- | --- | --- | --- | --- | --- | --- | --- | --- | --- | --- | --- | --- | --- | --- | --- | --- | --- | --- | --- |
| Cc1ccc(-c2n[nH]c(=S)n2/N=C/c2ccc(/C=C3\SC(=S)N([C@@H](Cc4ccccc4)C(=O)O)C3=O)cc2)cc1 | 128 µg/mL (≈ 219 µM) | 64 µg/mL (≈ 109 µM) | > 128 µg/mL | 16 µg/mL (≈ 27.3 µM) | 8 µg/mL (≈ 13.7 µM) | > 128 µg/mL | 128 µg/mL (≈ 219 µM) | > 128 µg/mL | 64 µg/mL (≈ 109 µM) | 64 µg/mL (≈ 109 µM) | 16 µg/mL (≈ 27.3 µM) | > 128 µg/mL | 64 µg/mL (≈ 109 µM) | 8 µg/mL (≈ 13.7 µM) | > 64 µg/mL | 8 µg/mL (≈ 13.7 µM) | 16 µg/mL (≈ 27.3 µM) | > 128 µg/mL | > 128 µg/mL | > 64 µg/mL | Ratio (Staphylococcus aureus [7]): <=4; MBC (Streptococcus mutans [14]): > 256 µg/mL |
| O=C(O)[C@H](Cc1ccccc1)N1C(=O)/C(=C/c2ccc(/C=N/n3c(-c4ccc(Br)cc4)n[nH]c3=S)cc2)SC1=S | 128 µg/mL (≈ 197 µM) | 32 µg/mL (≈ 49.2 µM) | > 128 µg/mL | 8 µg/mL (≈ 12.3 µM) | 64 µg/mL (≈ 98.4 µM) | > 128 µg/mL | 32 µg/mL (≈ 49.2 µM) | > 128 µg/mL | 32 µg/mL (≈ 49.2 µM) | 8 µg/mL (≈ 12.3 µM) | 16 µg/mL (≈ 24.6 µM) | > 128 µg/mL | 16 µg/mL (≈ 24.6 µM) | 8 µg/mL (≈ 12.3 µM) | > 64 µg/mL | 8 µg/mL (≈ 12.3 µM) | 8 µg/mL (≈ 12.3 µM) | > 128 µg/mL | 64 µg/mL (≈ 98.4 µM) | > 64 µg/mL | Ratio (Staphylococcus aureus [7]): <=4; MBC (Streptococcus mutans [14]): 64 µg/mL (≈ 98.4 µM) |
| O=C(O)[C@H](Cc1ccccc1)N1C(=O)/C(=C/c2ccc(/C=N/n3c(-c4ccc(F)cc4)n[nH]c3=S)cc2)SC1=S | > 256 µg/mL | 128 µg/mL (≈ 217 µM) | > 128 µg/mL | 16 µg/mL (≈ 27.1 µM) | 128 µg/mL (≈ 217 µM) | > 128 µg/mL | 128 µg/mL (≈ 217 µM) | > 128 µg/mL | 128 µg/mL (≈ 217 µM) | 32 µg/mL (≈ 54.3 µM) | 64 µg/mL (≈ 109 µM) | > 128 µg/mL | 64 µg/mL (≈ 109 µM) | 16 µg/mL (≈ 27.1 µM) | > 64 µg/mL | 16 µg/mL (≈ 27.1 µM) | 16 µg/mL (≈ 27.1 µM) | > 128 µg/mL | 128 µg/mL (≈ 217 µM) | > 64 µg/mL | Ratio (Staphylococcus aureus [7]): <=4; MBC (Streptococcus mutans [14]): 256 µg/mL (≈ 434 µM) |
| O=C(O)CN1C(=O)/C(=C/c2ccc(/C=N/n3c(-c4ccccc4)n[nH]c3=S)cc2)SC1=S |  |  | > 128 µg/mL | > 64 µg/mL |  | > 128 µg/mL |  | > 128 µg/mL |  | > 64 µg/mL | > 64 µg/mL | > 128 µg/mL | > 64 µg/mL | > 64 µg/mL | > 64 µg/mL | > 64 µg/mL | > 64 µg/mL | > 128 µg/mL |  | > 64 µg/mL |  |
| Cc1cccc(-c2n[nH]c(=S)n2/N=C/c2ccc(/C=C3\SC(=S)N(CC(=O)O)C3=O)cc2)c1 |  | > 256 µg/mL | 32 µg/mL (≈ 64.6 µM) | 64 µg/mL (≈ 129 µM) |  | > 128 µg/mL | > 256 µg/mL | > 128 µg/mL | > 256 µg/mL | 64 µg/mL (≈ 129 µM) | > 64 µg/mL | > 128 µg/mL | > 64 µg/mL | > 64 µg/mL | > 64 µg/mL | 64 µg/mL (≈ 129 µM) | 64 µg/mL (≈ 129 µM) | > 128 µg/mL | > 256 µg/mL | > 64 µg/mL | MBC (Escherichia coli [21]): > 256 µg/mL |
| Cc1ccc(-c2n[nH]c(=S)n2/N=C/c2ccc(/C=C3\SC(=S)N(CC(=O)O)C3=O)cc2)cc1 |  |  | > 128 µg/mL | > 64 µg/mL |  | > 128 µg/mL |  | > 128 µg/mL |  | > 64 µg/mL | > 64 µg/mL | > 128 µg/mL | > 64 µg/mL | > 64 µg/mL | > 64 µg/mL | > 64 µg/mL | 16 µg/mL (≈ 32.3 µM) | > 128 µg/mL | > 128 µg/mL | > 64 µg/mL |  |
| O=C(O)CN1C(=O)/C(=C/c2ccc(/C=N/n3c(-c4cccc(Cl)c4)n[nH]c3=S)cc2)SC1=S |  |  | > 128 µg/mL | > 64 µg/mL |  | > 128 µg/mL |  | > 128 µg/mL |  | > 64 µg/mL | > 64 µg/mL | > 128 µg/mL | > 64 µg/mL | > 64 µg/mL | > 64 µg/mL | > 64 µg/mL | > 64 µg/mL | > 128 µg/mL |  | > 64 µg/mL |  |
